According to PMC5648609 (Xenobiotica; the fate of foreign compounds in biological …, 2017):
Marks after values point to notes of the source that are not given here.

Key:
[1] = tested on: hOCT1-3 stably transfected HEK293 cells; assay: MTT cytotoxicity assay, result stated across hOCT1-3 cells; conditions: compared to vector-transfected HEK293 cells
[2] = tested on: hOCT1 stably transfected HEK293 cells; assay: MTT cytotoxicity assay, hOCT1 cells; type: cell-based, human; conditions: for TC50 OCT1: MTT, 72 h, hOCT1 HEK293 cells, mean±SD of six experiments; for Fold increase over pcDNA5 OCT1: ratio of TC50 pcDNA5 to TC50 hOCT1 cells
[3] = tested on: pcDNA5 (control) stably transfected HEK293 cells; assay: MTT cytotoxicity assay, pcDNA5 control cells; type: cell-based, human; conditions: 72 h, vector control HEK293 cells, mean±SD of six experiments
[4] = tested on: hOCT2 stably transfected HEK293 cells; assay: MTT cytotoxicity assay, hOCT2 cells; type: cell-based, human; conditions: for TC50 OCT2: MTT, 72 h, hOCT2 HEK293 cells, mean±SD of six experiments; for Fold increase over pcDNA5 OCT2: ratio of TC50 pcDNA5 to TC50 hOCT2 cells
hOCT1 [5] = biological target: T1, hOCT1 (Homo sapiens, UniProt O15245); assay: ASP+-based fluorescence uptake inhibition assay, hOCT1; type: cell-based
T1 sequence (O15245 1-554): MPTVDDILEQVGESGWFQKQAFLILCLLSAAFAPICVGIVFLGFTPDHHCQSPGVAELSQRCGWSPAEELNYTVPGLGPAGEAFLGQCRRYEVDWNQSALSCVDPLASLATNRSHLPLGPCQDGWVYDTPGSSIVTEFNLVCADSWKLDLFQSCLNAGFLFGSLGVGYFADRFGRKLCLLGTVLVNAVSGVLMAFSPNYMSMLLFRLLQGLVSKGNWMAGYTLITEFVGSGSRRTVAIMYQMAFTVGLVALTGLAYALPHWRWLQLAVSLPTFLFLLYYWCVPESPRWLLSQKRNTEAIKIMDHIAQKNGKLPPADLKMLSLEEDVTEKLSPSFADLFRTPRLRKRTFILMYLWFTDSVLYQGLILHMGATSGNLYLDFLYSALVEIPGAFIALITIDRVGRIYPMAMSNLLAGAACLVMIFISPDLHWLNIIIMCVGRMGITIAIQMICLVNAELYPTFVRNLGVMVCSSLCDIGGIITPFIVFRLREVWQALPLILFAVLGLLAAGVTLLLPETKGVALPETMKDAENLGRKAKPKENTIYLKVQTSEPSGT

[6] = tested on: hOCT3 stably transfected HEK293 cells; assay: MTT cytotoxicity assay, hOCT3 cells; type: cell-based, human; conditions: for TC50 OCT3: MTT, 72 h, hOCT3 HEK293 cells, mean±SD of six experiments; for Fold increase over pcDNA5 OCT3: ratio of TC50 pcDNA5 to TC50 hOCT3 cells
hOCT2 [7] = biological target: T2, hOCT2 (Homo sapiens, UniProt O15244); assay: ASP+-based fluorescence uptake inhibition assay, hOCT2; type: cell-based
T2 sequence (O15244 1-555): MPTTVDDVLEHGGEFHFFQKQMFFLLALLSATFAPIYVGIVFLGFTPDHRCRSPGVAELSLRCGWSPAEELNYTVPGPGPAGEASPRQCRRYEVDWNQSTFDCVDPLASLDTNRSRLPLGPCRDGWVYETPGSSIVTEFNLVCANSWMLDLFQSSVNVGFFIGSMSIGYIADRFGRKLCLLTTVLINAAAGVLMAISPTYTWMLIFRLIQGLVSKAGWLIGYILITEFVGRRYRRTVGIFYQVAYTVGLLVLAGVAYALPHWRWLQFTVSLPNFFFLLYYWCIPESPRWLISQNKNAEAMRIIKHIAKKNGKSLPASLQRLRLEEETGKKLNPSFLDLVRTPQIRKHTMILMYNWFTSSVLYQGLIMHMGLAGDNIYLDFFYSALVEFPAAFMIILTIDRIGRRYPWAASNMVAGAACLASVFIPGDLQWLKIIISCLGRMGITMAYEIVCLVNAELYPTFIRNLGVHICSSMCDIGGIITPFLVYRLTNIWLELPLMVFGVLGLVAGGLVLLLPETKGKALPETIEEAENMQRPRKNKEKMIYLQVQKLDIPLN

hOCT3 [8] = biological target: T3, hOCT3 (Homo sapiens, UniProt O75751); assay: ASP+-based fluorescence uptake inhibition assay, hOCT3; type: cell-based
T3 sequence (O75751 1-556): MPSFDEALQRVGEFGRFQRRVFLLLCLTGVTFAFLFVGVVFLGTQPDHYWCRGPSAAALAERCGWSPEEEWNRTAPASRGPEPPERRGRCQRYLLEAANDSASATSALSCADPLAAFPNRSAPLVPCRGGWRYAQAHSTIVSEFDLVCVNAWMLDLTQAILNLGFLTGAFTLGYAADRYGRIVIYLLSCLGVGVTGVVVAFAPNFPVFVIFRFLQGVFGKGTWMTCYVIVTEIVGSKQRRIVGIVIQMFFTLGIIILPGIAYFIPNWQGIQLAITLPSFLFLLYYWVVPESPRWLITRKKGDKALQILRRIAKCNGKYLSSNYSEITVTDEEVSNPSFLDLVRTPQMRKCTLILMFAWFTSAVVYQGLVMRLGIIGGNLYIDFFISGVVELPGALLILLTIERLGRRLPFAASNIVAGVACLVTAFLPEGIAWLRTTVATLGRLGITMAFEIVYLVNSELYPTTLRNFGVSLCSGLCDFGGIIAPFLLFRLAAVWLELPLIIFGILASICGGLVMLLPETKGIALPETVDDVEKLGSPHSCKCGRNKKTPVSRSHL

hOCT1 [9] = biological target: T1, hOCT1; assay: β-Carboline uptake assay; type: in vitro ADME; conditions: 1 μM substrate, 30 minutes
Summary of the method: (§1)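 Flp-in HEK293 cells stably expressing the transporter, with empty pcDNA5/FRT vector cells as control, were grown overnight at 100 000 cells/well on poly-L-ornithine-coated plastic. Cells were washed twice with HBSS, acclimated for 10 min at 37 °C, then given 1 µM substrate in HBSS for 30 min. Uptake was stopped with three ice-cold HBSS washes. Cells were lysed in acetonitrile with internal standard, and drug was quantified by ESI-positive LC-MS/MS and normalized to total protein (BCA).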

hOCT3 [10] = biological target: T3, hOCT3; assay: β-Carboline uptake assay; type: in vitro ADME; conditions: 1 μM substrate, 30 minutes
Summary of the method: as §1

[11] = single ingestion of Ayahuasca, healthy volunteers; ref Riba et al., 2012; cited from earlier work
hOCT2 [12] = biological target: T2, hOCT2; conditions: read-out: Ki for hOCT2; hOCT2 expressed in HEK293 cells; ref Ito et al., 2012; cited from earlier work
[13] = human plasma; ref Ito et al., 2012; cited from earlier work

| SMILES | Effect of hOCT1-3 expression on cytotoxicity (in words) [1] | TC50 OCT1 [2] | Fold increase over pcDNA5 OCT1 [2] | TC50 pcDNA5 [3] | TC50 OCT2 [4] | Fold increase over pcDNA5 OCT2 [4] | IC50 (hOCT1 [5]) | TC50 OCT3 [6] | Fold increase over pcDNA5 OCT3 [6] | IC50 (hOCT2 [7]) | IC50 (hOCT3 [8]) | Accumulation in hOCT1 transfected cells relative to vector cells (hOCT1 [9]) | Accumulation in hOCT3 transfected cells relative to vector cells (hOCT3 [10]) | Plasma concentration after Ayahuasca [11] | Ki (hOCT2 [12]) | Clinically encountered concentrations in plasma [13] |
| --- | --- | --- | --- | --- | --- | --- | --- | --- | --- | --- | --- | --- | --- | --- | --- | --- |
| Cn1c2c(c3ccccc31)CC[N+](C)=C2.[I-] [2,9-dimethyl-4,9-dihydro-3Hβ-carbolin-2-ium, iodide] | no significant effect | 119 ± 33 µM | 1.1 fold | 127 ± 18 µM | 117 ± 22 µM | 1.1 fold | 40.4 ± 2.4 µM | 80.6 ± 7.2 µM | 1.6 fold | 0.524 ± 0.088 µM | 7.3 ± 0.5 µM | – | – | – | – | – |
| COc1ccc2c3c([nH]c2c1)C(C)=NCC3 [Harmaline, 4,9-dihydro-7-methoxy-1-methyl-3H-pyrido[3,4-b] indole] | no significant effect | 23.0 ± 5.1 µM | 1.0 fold | 23.0 ± 3.6 µM | 35.5 ± 3.8 µM | 0.65 fold | 27.6 ± 3.8 µM | 33.1 ± 8.2 µM | 0.69 fold | – | 4.76 ± 0.46 µM | ~ 2 fold | ~ 2 fold | mid to high nanomolar range | – | – |
| COc1ccc2c(c1)[nH]c1c(C)nccc12 [Harmine, 7-methoxy-1-methyl-9H-pyrido[3,4-b] indole] | no significant effect | 2.55 ± 0.26 µM | – | 2.87 ± 0.47 µM | 3.01 ± 0.41 µM | – | 23.1 ± 2.8 µM | 2.81 ± 0.23 µM | – | – | 17.7 ± 1 µM | – | – | – | – | – |
| C[n+]1ccc(-c2ccccc2)cc1 [MPP+, 1-methyl-4-phenylpyridinium] | – | 3.88±0.38 ^a μM | 16.4 fold | 63.6 ± 12.7 µM | 7.16±0.75 ^a μM | 8.9 fold | – | 5.86±0.68 ^a μM | 10.9 fold | – | – | – | – | – | – | – |
| C[n+]1ccc2c(c1)[nH]c1ccccc12.[I-] [Norharmanium, 2-methyl-9H-β-carboline-2-ium, iodide] | greatly increased toxicity | 9.05±2.54 ^a μM | 13.1 fold | 119 ± 18 µM | 13.4±2.4 ^a μM | 8.9 fold | 70.5 ± 6.6 µM | 10.8±1.4 ^a μM | 11.0 fold | – | 13.1 ± 0.1 µM | – | – | – | – | – |
| CN/C(=N/CCSCc1nc[nH]c1C)NC#N [cimetidine] | – | – | – | – | – | – | – | – | – | – | – | – | – | – | 95 to 146 µM | 2.0 to 3.6 µM |
